Measurements collected from several papers.
Target: Myosin light chain kinase, smooth muscle (MYLK, Homo sapiens, UniProt Q15746)

Structure (SMILES)	assay	conditions	endpoint	value
CC(C)(C)c1cc(C=C(C#N)C#N)cc(Br)c1O	enzyme activity, inhibitor	0.5 µM	remaining activity	90.6%
COc1ncccc1-c1cnn2ccc(N3CCN(C(=O)OC(C)C)CC3)nc12	binding, competition with immobilised ligand	1 µM	remaining binding	85%
C#Cc1n[nH]c2c(-c3cn([C@@H](C)c4ccccn4)c(=O)[nH]c3=O)cc(F)cc12	enzyme activity, inhibitor	0.1 µM	inhibition	1.4%
Cn1cc(-c2cccc(N3CCc4c(sc5c4CC(C)(C)C5)C3=O)c2CO)cc(Nc2ccncn2)c1=O	enzyme activity, inhibitor	1 µM	inhibition	-4%
C#Cc1n[nH]c2c(-c3cn([C@@H](C)c4ccccc4)c(=O)[nH]c3=O)cc(F)cc12	enzyme activity, inhibitor	0.1 µM	inhibition	-0.2%
Cc1nn(C)cc1-c1nc2c(N3CCN(Cc4ccc(Cl)cc4)CC3)c(Cl)cnc2[nH]1	binding, competition with immobilised ligand	1 µM	remaining binding	89%
Nc1ncc(-c2nc(N3CCOCC3)nc(N3CCOCC3)n2)c(C(F)F)n1	binding, competition with immobilised ligand	10 µM	remaining binding	78%
O=c1[nH]c2ccccc2n1C1CCN(Cc2ccc(-c3[nH]c4cc5ncnc5cc4nc3-c3ccccc3)cc2)CC1	cell-free assay	0.5 µM	remaining signal	104%
Cn1cncc1[C@](O)(COc1ccc(C#N)cc1-c1ccc(OC(F)(F)F)cc1)c1ccc(C#N)cc1	cell-free assay, competition with immobilised ligand	1 µM	remaining binding	88%
